{"data": "Experimental data from different studies", "cell line": "A498", "read-out": "cell growth or viability", "note": "Lines come from different studies, so protocols differ. pIC50: −log10 of the molar value."}
{"SMILES": "S=C([S][Au-][P+](CCCCCC[P+]([Au-][S]C(=S)n1cccn1)(c1ccccc1)c1ccccc1)(c1ccccc1)c1ccccc1)n1cccn1", "endpoint": "GI50", "result": "1010 nM"}
{"SMILES": "COc1cccc(Oc2ccccc2NC(=O)CNC(=O)c2cccc3ccccc23)c1", "assay": "SRB", "conditions": "48 h", "endpoint": "GI50", "result": "115 nM"}
{"SMILES": "CC(C)C[C@H](NC(=O)[C@H](Cc1ccccc1)NC(=O)c1cnccn1)B(O)O", "assay": "ATP luminescence", "endpoint": "pIC50", "result": 8.11}
{"SMILES": "CCC(=O)Nc1cc(Nc2cc(NC3CC3)n3ncc(C#N)c3n2)ccc1C", "assay": "ATP luminescence", "conditions": "72 h", "endpoint": "pIC50", "result": 5.74}
{"SMILES": "COc1ccc(C(=O)/C=C/c2cccc3ccccc23)cc1S(N)(=O)=O", "assay": "SRB", "conditions": "10 µM", "endpoint": "inhibition", "result": "-7%"}
{"SMILES": "COc1cc(-c2ccc(-c3ccc(C(=N)N)nc3)s2)cc(OC)c1OC", "endpoint": "GI50", "result": "4910 nM"}
{"SMILES": "COc1ccc(C(=O)/C=C/c2ccc3ccccc3c2)cc1S(N)(=O)=O", "assay": "SRB", "conditions": "48 h", "endpoint": "GI50", "result": "14500 nM"}
{"SMILES": "Cc1cc(C)n(C(=S)[S][Au][PH](CCCCCC[PH]([Au][S]C(=S)n2nc(C)cc2C)(c2ccccc2)c2ccccc2)(c2ccccc2)c2ccccc2)n1", "endpoint": "GI50", "result": "384 nM"}
{"SMILES": "COc1cc(Nc2nccc(-c3cnn4nc(OC)ccc34)n2)cc(C(F)(F)F)c1", "assay": "ATP luminescence", "endpoint": "pIC50", "result": 6.37}
